Laboratory results published in ChEMBL document CHEMBL1154461, “6-Substituted 2-oxo-2H-1-benzopyran-3-carboxylic acid derivatives in a new approach of the treatment of cancer cell invasion and metastasis” (2008).

Legend:
HT-1080 [1] = assay: Antiinvasive activity in human HT1080 cells assessed as number of cells migrated at 0.1 uM after 24 hrs by Boyden chamber invasion assay; assay type: functional; conditions: in the assay text read “after 48 hrs” for “after 24 hrs”
Procedure, shortened: (§1)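 HT 1080 cells, harvested at 70–80% confluence, were seeded at 6×10⁴ cells per filter in serum-free DMEM with BSA. Transwell filters were coated with human placental type IV collagen. Chambers were incubated 48 h at 37 °C, with media renewed at 24 h. Lower-surface cells were fixed, Giemsa-stained and counted by light microscopy. Results are % of untreated control migration, mean ± s.d., n=3.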

HT-1080 [2] = assay: Antiinvasive activity in human HT1080 cells assessed as number of cells migrated at 10 uM after 24 hrs by Boyden chamber invasion assay; assay type: functional; conditions: in the assay text read “after 48 hrs” for “after 24 hrs”; procedure, shortened: as §1
HT-1080 [3] = assay: Antiinvasive activity in human HT1080 cells assessed as number of cells migrated at 1 uM after 48 hrs by Boyden chamber invasion assay
HT-1080 [4] = assay: Antiinvasive activity in human HT1080 cells assessed as number of cells migrated at 10 uM after 48 hrs by Boyden chamber invasion assay
HT-1080 [5] = assay: Antiinvasive activity in human HT1080 cells assessed as number of cells migrated at 0.1 uM after 48 hrs by Boyden chamber invasion assay

Row | Compound | Activity (HT-1080 [1]) [%] | Activity (HT-1080 [2]) [%] | Cells migrated (HT-1080 [3]) [%] | Activity (HT-1080 [4]) [%] | Activity (HT-1080 [5]) [%]
1 | O=C(Oc1cccc(Cl)c1)c1cc2ccccc2oc1=O | 52.4 | 35.65 | 45.5 | – | –
2 | CC(=O)OCc1ccc2oc(=O)c(C(=O)Oc3cccc(Cl)c3)cc2c1 | 95.2 | 6.17 | 49.11 | – | –
3 | O=C(Oc1cccc(Cl)c1)c1cc2cc(CCl)ccc2oc1=O | 98.35 | 67 | 79.76 | – | –
4 | Cc1ccc2oc(=O)c(C(=O)Oc3cccc(Cl)c3)cc2c1 | 81.5 | 27.62 | 52.49 | – | –
5 | CC(=O)NCc1ccc2oc(=O)c(C(=O)Oc3ccccc3)cc2c1 | – | – | 63.45 | – | –
6 | CC(=O)OCc1ccc2oc(=O)c(C(=O)N(C)c3ccccc3Cl)cc2c1 | – | – | 62.78 | – | –
7 | CC(=O)OCc1ccc2oc(=O)c(C(=O)N(C)c3cccc(Cl)c3)cc2c1 | – | – | 82.56 | – | –
8 | CCC(=O)OCc1ccc2oc(=O)c(C(=O)Oc3cccc(Br)c3)cc2c1 | 84.36 | 21.32 | 40.23 | – | –
9 | CCCC(=O)OCc1ccc2oc(=O)c(C(=O)Oc3cccc(Br)c3)cc2c1 | 88.55 | – | 50.47 | 24.67 | –
10 | CC(=O)OCc1ccc2oc(=O)c(C(=O)Sc3cccc(Cl)c3)cc2c1 | 76.54 | 61.86 | 65.84 | – | –
11 | CC(=O)OCc1ccc2oc(=O)c(C(=O)Sc3cccc(Br)c3)cc2c1 | 79.58 | 67.84 | 70.86 | – | –
12 | CC(=O)OCc1ccc2oc(=O)c(C(=O)Nc3cccc(Cl)c3)cc2c1 | 79.55 | 42.75 | 66.85 | – | –
13 | O=C1NC(=O)C(c2ccc(-c3ccccc3)cc2)(N2CCN(c3ccc([N+](=O)[O-])cc3)CC2)C(=O)N1 | – | – | 41.6 | – | –
14 | Cl.NCc1ccc2oc(=O)c(C(=O)Oc3cccc(F)c3)cc2c1 | – | – | 45.25 | – | –
15 | CC(C)(C)C(=O)OCc1ccc2oc(=O)c(C(=O)Oc3cccc(Br)c3)cc2c1 | – | 23.64 | 48.21 | – | 65.24
16 | O=C(Oc1ccccc1)c1cc2cc([N+](=O)[O-])ccc2oc1=O | – | – | 76.68 | – | –
17 | O=C(Oc1cccc(F)c1)c1cc2cc([N+](=O)[O-])ccc2oc1=O | – | – | 53.56 | – | –
18 | O=C(Oc1cccc(Cl)c1)c1cc2cc([N+](=O)[O-])ccc2oc1=O | – | – | 65.78 | – | –

Row | Compound | Activity (HT-1080 [1]) [%] | Activity (HT-1080 [2]) [%] | Cells migrated (HT-1080 [3]) [%] | Activity (HT-1080 [4]) [%] | Activity (HT-1080 [5]) [%]
19 | CC(=O)NCc1ccc2oc(=O)c(C(=O)Oc3cccc(Br)c3)cc2c1 | 34.38 | 27.14 | 36.94 | – | –
20 | CC(=O)NCc1ccc2oc(=O)c(C(=O)Oc3cccc(I)c3)cc2c1 | – | – | 23.47 | – | –
21 | CC(=O)NCc1ccc2oc(=O)c(C(=O)Oc3cccc(Cl)c3)cc2c1 | – | – | 36.58 | – | –
22 | CC(=O)OCc1ccc2oc(=O)c(C(=O)Oc3cccc(Br)c3)cc2c1 | 39.47 | 11.77 | 21.81 | – | –
23 | CC(C)CC(C(=O)N(C)C(Cc1ccccc1)C(=O)O)C(CSc1ccccc1)C(=O)NO (configuration not stated) | – | – | 38.45 | – | –
24 | CCCCC(=O)OCc1ccc2oc(=O)c(C(=O)Oc3cccc(Br)c3)cc2c1 | 92.36 | 32.26 | 63.25 | – | –
25 | CCCCCCC(=O)OCc1ccc2oc(=O)c(C(=O)Oc3cccc(Br)c3)cc2c1 | 89.36 | 35.96 | 55.56 | – | –
26 | Cl.NCc1ccc2oc(=O)c(C(=O)Oc3cccc(Br)c3)cc2c1 | 88.26 | 63.58 | 79.25 | – | –
27 | O=C(Oc1cccc(Br)c1)c1cc2cc([N+](=O)[O-])ccc2oc1=O | – | – | 35.22 | – | –
28 | Cl.NCc1ccc2oc(=O)c(C(=O)Oc3ccccc3)cc2c1 | – | – | 85.53 | – | –
29 | CC(=O)NCc1ccc2oc(=O)c(C(=O)Oc3cccc(F)c3)cc2c1 | – | – | 65.58 | – | –
30 | CC(=O)OCc1ccc2oc(=O)c(C(=O)N(C)c3ccc(Cl)cc3)cc2c1 | – | – | 98.56 | – | –
31 | Cl.NCc1ccc2oc(=O)c(C(=O)Oc3cccc(Cl)c3)cc2c1 | – | – | 86.56 | – | –
32 | Cl.NCc1ccc2oc(=O)c(C(=O)Oc3cccc(I)c3)cc2c1 | – | – | 25.34 | – | –
33 | CC(=O)OCc1ccc2oc(=O)c(C(=O)Sc3ccccc3)cc2c1 | 89.45 | 73.84 | 83.45 | – | –
34 | O=C(Oc1cccc(I)c1)c1cc2cc([N+](=O)[O-])ccc2oc1=O | – | – | 63.58 | – | –
35 | CC(C)C(=O)OCc1ccc2oc(=O)c(C(=O)Oc3cccc(Br)c3)cc2c1 | 54.36 | 21.07 | 37.8 | – | –
36 | CCCCCC(=O)OCc1ccc2oc(=O)c(C(=O)Oc3cccc(Br)c3)cc2c1 | 94.25 | 33.94 | 59.32 | – | –
